Measurements collected from several papers.
Each line is one published result; the experiments were not run side by side.
INSR: Insulin receptor (INSR, Homo sapiens, UniProt P06213)

Cc1ccc(C(=O)Nc2ccc(CN3CCN(C)CC3)c(C(F)(F)F)c2)cc1C#Cc1cnc2cccnn12  remaining signal (INSR; cell-free assay; 23.5 nM): 85%
CN(c1ncccc1CNc1nc(Nc2ccc3c(c2)CC(=O)N3)ncc1C(F)(F)F)S(C)(=O)=O  inhibition (INSR; enzyme activity; inhibitor; 1 µM): 57.2%
O=C(NC[C@@H]1[C@H]2CN(C(=O)OCc3cc(C(F)(F)F)cc(C(F)(F)F)c3)C[C@@H]12)c1ccc2[nH]nnc2c1  remaining binding (INSR; cell-free assay; competition with immobilised ligand; 1 µM): 83%
Cc1cc(NC(=O)c2cccc3cc(-c4cccc5[nH]nc(N)c45)ccc23)ccc1F  activity vs control (INSR; enzyme activity; inhibitor; 0.1 µM): 107%
N#CCCc1ccc2c(c1)-c1[nH]c3ccc([N+](=O)[O-])cc3c1CC(=O)N2  remaining signal (INSR; cell-free assay; 0.5 µM): 94.1%
N#CC1(c2ccccn2)CCN(Cc2cc(C(=O)N3CCCC3)c(=O)n3ccccc23)CC1  remaining binding (INSR; cell-free assay; competition with immobilised ligand; 1 µM): 88%
Cc1ccc(Nc2nccc(N(C)c3ccc4c(C)n(C)nc4c3)n2)cc1S(N)(=O)=O  inhibition (INSR; enzyme activity; inhibitor; 0.3 µM): 6%
FC(F)(F)c1ccc2c(c1)nc(-c1cccnc1)n2C1CC1  remaining binding (INSR; cell-free assay; competition with immobilised ligand; 1 µM): 100%
Cc1ccc(NC(=O)c2ccc(C)c(C(F)(F)F)c2)cc1C#Cc1nn(C2CCC(O)CC2)c2ncnc(N)c12 (stereo not drawn)  remaining signal (INSR; cell-free assay; 10 µM): 97%
COc1cc2ncnc(Nc3ccc(Oc4ccccc4)c(C)c3C)c2cc1OC  inhibition (INSR; enzyme activity; inhibitor; 1 µM): 5%
CO[C@@H](C)c1c(Nc2ccc([C@H](N(C)C(=O)C3CCS(=O)(=O)CC3)C(F)(F)F)cc2)cnc2cc(Cl)nn12  remaining binding (INSR; cell-free assay; competition with immobilised ligand; 1 µM): 87%
Cc1ccc(C(=O)NCc2ccsc2)cc1C#Cc1cn(C(C)C)c2ncnc(N)c12  activity vs control (Insulin receptor, phosphorylated (INSR, Homo sapiens, UniProt P06213); enzyme activity; inhibitor; 1 µM): 95%
CSc1nc(C)c(-c2ccnc(Nc3ccc(N4CCOCC4)cc3)c2)[nH]1  inhibition (INSR; cell-free assay; inhibitor; 10 µM): -1.8%
CS(=O)(=O)Nc1cccc(-c2csc(NC(=O)CSc3nc4nccnc4c(=O)n3CCc3ccccc3)n2)c1  inhibition (INSR; enzyme activity; inhibitor; 10 µM): 1%
C[C@@H]1CCN(C(=O)CC#N)C[C@@H]1N(C)c1ncnc2[nH]ccc12  remaining signal (INSR; cell-free assay; 0.5 µM): 101%
COc1cc(/C=C/C(=O)CC(=O)/C=C/c2ccc(O)c(OC)c2)ccc1O  activity vs control (INSR; enzyme activity; inhibitor; 1 µM): 46%
Cc1nc(C2CCN(C(=O)c3ccc(OC(F)(F)F)cc3N)CC2)c2ncc(N3CCN(C)CC3)cc2n1  remaining binding (INSR; cell-free assay; competition with immobilised ligand; 1 µM): 93%
CNCc1ccc(-c2cc(-c3nc(-c4ccc(S(=O)(=O)C(C)C)cc4)cnc3N)on2)cc1  inhibition (INSR; enzyme activity; inhibitor; 0.4 µM): 0%
C[C@H](NC(=O)c1cnc2n1[C@](C)(Cc1ccc(C#N)cc1)C(=O)N2c1cc(Cl)c(F)c(Cl)c1)C(=O)NC1(c2ccccn2)CC1  remaining binding (INSR; cell-free assay; competition with immobilised ligand; 1 µM): 100%
CN(C)C1CCN(CC#Cc2nn(C3CCCC3)c3nc(NCc4ccccc4)ncc23)C1 (stereo not drawn)  inhibition (INSR; enzyme activity; inhibitor; FRET; 1 µM): 8%
CC(C)c1ccc(NC(=O)c2cccs2)c(-c2nc3ccccc3[nH]c2=O)c1  activity vs control (INSR; enzyme activity; inhibitor; 1 µM): 91%
Nc1ncnc2occ(-c3ccc(NC(=O)Nc4cc(C(F)(F)F)ccc4F)cc3)c12  remaining signal (INSR; cell-free assay; 20 µM): 3.2%
O=C1CCc2cc(Nc3cc(OC4CCOCC4)c([N+](=O)[O-])cc3Cl)ccc2N1  remaining binding (INSR; cell-free assay; competition with immobilised ligand; 1 µM): 93%
CN1CC(Oc2cnc(C#N)cc2-c2ccn3nc(NC(=O)C4CC4)cc3c2)C1  inhibition (INSR; enzyme activity; inhibitor; 1 µM): -2%
